Screens (PubChem BioAssay)
SKN-1 inh: inhibitors of C. elegans SKN-1; C. elegans VP596 Pgst-4::GFP/RFP ratio, acrylamide-induced, 24 h; inhibition, % at 21.8 µM; actives 0.49% (n = 360,000);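 active = interference check ratio from 0.5 to 1.5 plus GFP to RFP signal ratio inhibition reaching or exceeding a fixed threshold, cut at about 30% in these data, passing the limit was not always enough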
TLR9-MyD88 block: TLR9-MyD88 interaction inhibition; Q9NR96+Q99836; CHO BLA complementation TLR9-MyD88, CCF4 FRET ratio; inhibition, % at 4.98 µM; actives 0.21% (n = 340,000); AID 504734;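 active = inhibition above the mean over all tested compounds plus 3 SD, cut at about 21% in these data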;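 also: 0% = DMSO only wells and 100% = clavulanate BLA inhibitor control wells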
TLR4-MyD88 BLA: inhibitors of human TLR4-MyD88 binding | inhibition, % at 8.4 µM | O00206+Q99836 | HeLa CL3-4 TLR4/MyD88 BLA complementation, FRET ratio | actives 0.18% (n = 200,000); in the data active = inhibition above about 25%;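 also: 0% = vehicle and 100% = reference inhibitor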
MT1-MMP act inh: blocks activation of human MT1-MMP | AID 651647 | HT1080 RFP-PRO-GFP cells, GFP/RFP ratio fluorescence, overnight; percent of plate control window, DMSO zero | actives 0.061% (n = 360,000) | GFP/RFP ratio change, % at 20 µM | P50281;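 active = GFP/RFP ratio change of at least 30% with cell ATP level not reduced by more than half and red fluorescence within 50% of control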
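Assay system – RFP-PRO-GFP reporter HT1080 cells · Compound dosing – single dose of 20 µM compound, 1% DMSO final · Incubation – overnight compound exposure at 37 °C · Measure – GFP/RFP fluorescence ratio · Benchmarks – DMSO wells and RFP-L50D-GFP cells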
NOD2 RIPK2 PPI: blocks binding of human NOD2 to RIPK2 | actives 0.38% (n = 360,000) | O43353 | CHO BLA complementation NOD2-RIPK2, CCF4 ratio | AID 624267 | inhibition, % at 4.98 µM; in the data active = inhibition above about 21%;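 also: 0% = vehicle only and 100% = reference blocker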
TLR9-MyD88 conf: TLR9-MyD88 interaction inhibition, confirmation. CHO TLR9/MyD88 BLA complementation, CCF4 FRET ratio. shares compounds with TLR9-MyD88 block. actives 51% (n = 680). AID 540250. inhibition, % at 4.98 µM;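 active = mean inhibition across three repeats above about 21% taken from the earlier screen, limit read from the data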;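 also: blue over green emission ratio reports constitutive TLR9 MyD88 association via BLA complementation; 0% = DMSO vehicle wells and 100% = clavulanate BLA inhibitor wells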
Target sequence (Q9NR96 whole entry, looked up): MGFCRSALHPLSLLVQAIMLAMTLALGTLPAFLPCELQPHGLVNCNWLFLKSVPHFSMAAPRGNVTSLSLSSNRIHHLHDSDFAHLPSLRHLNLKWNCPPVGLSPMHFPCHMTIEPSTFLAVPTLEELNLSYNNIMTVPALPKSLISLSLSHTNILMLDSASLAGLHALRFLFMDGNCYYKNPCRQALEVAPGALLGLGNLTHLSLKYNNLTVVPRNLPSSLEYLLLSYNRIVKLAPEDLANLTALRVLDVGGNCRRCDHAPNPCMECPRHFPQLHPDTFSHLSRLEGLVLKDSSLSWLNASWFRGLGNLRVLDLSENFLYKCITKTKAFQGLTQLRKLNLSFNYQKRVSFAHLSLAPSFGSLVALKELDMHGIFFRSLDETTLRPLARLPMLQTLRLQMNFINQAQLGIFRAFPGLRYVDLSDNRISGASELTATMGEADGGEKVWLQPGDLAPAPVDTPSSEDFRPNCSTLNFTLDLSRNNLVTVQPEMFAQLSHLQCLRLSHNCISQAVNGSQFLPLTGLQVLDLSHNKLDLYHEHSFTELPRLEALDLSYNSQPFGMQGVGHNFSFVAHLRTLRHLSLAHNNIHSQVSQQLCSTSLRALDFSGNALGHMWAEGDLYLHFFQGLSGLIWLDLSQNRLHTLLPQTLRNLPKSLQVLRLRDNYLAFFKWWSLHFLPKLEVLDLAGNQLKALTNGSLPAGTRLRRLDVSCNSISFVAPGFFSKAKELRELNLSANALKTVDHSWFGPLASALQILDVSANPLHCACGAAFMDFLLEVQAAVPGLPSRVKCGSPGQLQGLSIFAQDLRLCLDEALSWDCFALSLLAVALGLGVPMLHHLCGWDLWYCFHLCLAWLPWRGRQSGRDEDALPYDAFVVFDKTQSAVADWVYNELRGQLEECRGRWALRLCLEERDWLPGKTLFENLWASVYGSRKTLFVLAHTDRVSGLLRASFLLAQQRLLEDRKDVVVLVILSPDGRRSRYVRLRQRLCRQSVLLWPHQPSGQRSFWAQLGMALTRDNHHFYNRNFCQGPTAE
BLA counter-1: counter-screen for TLR9-MyD88 inhibitors: non-selective beta-lactamase inhibitors; AID 540251; CHO-BLA cells, CCF4 FRET ratio, BLA reporter; inhibition, % at 4.98 µM; actives 7% (n = 680); shares compounds with TLR9-MyD88 block;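 active = mean inhibition above a 50% cutoff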;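 also: counterscreen of TLR9-MyD88 hits on CMV-driven BLA in CHO-K1 cells; 0% = DMSO alone and 100% = clavulanate blocking BLA; higher means less blue over green ratio so more BLA blockade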
TLR9 CHO tox: counter-screen for TLR9-MyD88 inhibitors: cytotoxicity in CHO cells; actives 39% (n = 680); inhibition, % at 4.98 µM; shares compounds with TLR9-MyD88 block; luminescence; in the data active = inhibition above about 11%
NOD2-RIPK2 conf: NOD2-RIPK2 interaction inhibition confirmed. shares compounds with NOD2 RIPK2 PPI. CHO cells, NOD2-RIPK2 BLA complementation, CCF4 FRET. inhibition, % at 4.98 µM. actives 70% (n = 1,200). AID 624370;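 active = mean inhibition across replicates above a set limit taken from the earlier primary screen, cut at about 21% in these data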;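 also: 0% = DMSO-only wells and the high end = clavulanate BLA-blocked wells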
BLA counter-2: hits BLA reporter in NOD2-RIPK2 inhibitor counterscreen; actives 57% (n = 1,200); CHO BLA reporter, CCF4 FRET ratio; shares compounds with NOD2 RIPK2 PPI; inhibition, % at 4.98 µM;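 active = mean inhibition above the low-control mean inhibition plus three low-control SD, cut at about 11% in these data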;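 also: 0% = DMSO only wells and 100% = clavulanate high control wells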
* hit, by the source's call; / = no result given. Compounds with a hit are over-represented: about 0.99% of the library has one in this group of screens.

SMILES	SKN-1 inh	TLR9-MyD88 block	TLR4-MyD88 BLA	MT1-MMP act inh	NOD2 RIPK2 PPI	TLR9-MyD88 conf	BLA counter-1	TLR9 CHO tox	NOD2-RIPK2 conf	BLA counter-2
Cc1cccc(C)c1NC(=O)CN(C)C(=O)C1CC1C (stereo not drawn)	3	-4	/	-2	-1	/	/	/	/	/
O=[N+]([O-])c1ccc(Nc2ccc3ccccc3c2)nc1	19	24*	25	6	37*	19	10	8	21*	25*
COc1cc(NS(=O)(=O)c2ccc(C)cc2)c2ncccc2c1	2	22*	22	-13	51*	18	10	102*	45*	11*
COc1ccc(-c2cc(C(=O)NCc3ccco3)c3ccccc3n2)cc1	-14	3	/	3	6	/	/	/	/	/
O=C(Nc1ccc(Cl)cc1)Nc1cccc2nsnc12	25	21*	/	2	21*	15	15	0	35*	36*
CCOC(=O)C1CCN(S(=O)(=O)c2c(Cl)ccc3nonc23)CC1	-3	43*	/	17	82*	39*	19	81*	78*	15*
Cn1nc(C(F)(F)F)c(-c2cccc(C(F)(F)F)c2)c1NC(=O)CSCC(=O)O	-3	5	/	2	-5	/	/	/	/	/
COC(=O)c1scc2c(=O)cc(C(F)(F)F)[nH]c12	-2	63*	/	-7	72*	50*	55*	-2	74*	78*
Cc1noc2ncnc(Sc3c(Cl)cccc3Cl)c12	-15	23*	10	-5	37*	22*	6	8	34*	-13
CCCCNC(=O)c1ccc(NC(=O)CC2SC(N3CCCC3)=NC2=O)cc1 (stereo not drawn)	-7	-2	/	2	-4	/	/	/	/	/
Cc1ccc(Cl)c(NC(=O)COC(=O)c2ccccc2C(=O)c2ccc(Cl)c([N+](=O)[O-])c2)c1Cl	7	27*	13	-27	-2	29*	18	15*	/	/
O=C1c2cccc3cccc(c23)C(=O)N1c1ccc2ncccc2c1	-6	3	-7	0	6	/	/	/	/	/
COC(=O)c1cn[nH]c1NC(=S)Nc1ccc(C)cc1Cl	4	23*	-8	1	50*	8	4	4	27*	12*
CCN1C(=O)c2cccc3c(N)ccc(c23)C1=O	-119	25*	/	-83	27*	13	13	2	35*	35*
CCC(C(=O)c1ccc(O)cc1)c1ccccc1 (stereo not drawn)	8	-8	-11	-1	-2	/	/	/	/	/
CCN(CC)c1ccc(N=C2C=CC(=O)C=C2NC(C)=O)cc1	38	/	/	-18	-8	/	/	/	/	/
Cc1cc(C)c2sc(NC(=O)C3=COCCO3)nc2c1	18	2	/	1	-4	/	/	/	/	/
Cc1ccccc1NC(=O)Cc1nc(COC(=O)c2ccc(S(C)(=O)=O)c([N+](=O)[O-])c2)cs1	7	25*	/	-4	45*	17	6	84*	50*	11*
CC(=O)Oc1ccc(-c2nc(-c3cccnc3)no2)cc1	3	9	-8	-6	2	/	/	/	/	/
Nc1cccc2c1C(=O)N(c1ccccc1)C2=O	2	28*	/	-3	45*	20	23	-5	43*	46*
C=CCn1c(O)c(C2=c3ccccc3=NC2=O)c2ccccc21	-2	21*	/	-3	77*	27*	-1	98*	80*	-1
CCCCn1c(N)c(N(CCOC)C(=O)c2cc(S(=O)(=O)N3CCOCC3)ccc2Cl)c(=O)[nH]c1=O	1	-1	/	-4	-3	/	/	/	/	/
COc1cc(/C=N/NC(=O)c2ccc([N+](=O)[O-])cc2Cl)cc(Br)c1O	-3	34*	-4	3	3	-2	-1	-4	/	/
COc1ccc(S(=O)(=O)Nc2cc(S(=O)(=O)N3CCOCC3)ccc2OC)cc1	12	-2	/	2	-5	/	/	/	/	/
OC(CON=C1c2ccccc2-c2ccccc21)CN1CCNCC1 (stereo not drawn)	-8	2	-4	-5	-5	/	/	/	/	/
SMILES	SKN-1 inh	TLR9-MyD88 block	TLR4-MyD88 BLA	MT1-MMP act inh	NOD2 RIPK2 PPI	TLR9-MyD88 conf	BLA counter-1	TLR9 CHO tox	NOD2-RIPK2 conf	BLA counter-2
COc1ccc(-n2c(C)nnc2SCC(=O)Nc2ccccc2F)cc1	-9	-5	/	-1	-12	/	/	/	/	/
Nc1c(Cl)cc(-c2[nH]c3cc(C(=O)NCCO)ccc3c(=O)c2O)cc1Cl	1	21*	/	-12	28*	11	18	5	35*	38*
C=C1C(=O)c2sccc2C(c2ccc(OC)c(OC)c2)C1COC(C)=O (stereo not drawn)	2	24*	/	26	95*	28*	7	97*	92*	13*
O=C(NCC1CC1)c1ccc2sc([C@H]3C[C@H](O)[C@@H](CO)O3)nc2c1	9	/	/	-7	-9	/	/	/	/	/
COC(=O)CNC(=O)CN1C(=O)N(c2cccc(Cl)c2)C(N(O)C(=O)Nc2cccc(Cl)c2)C1(C)C (stereo not drawn)	10	32*	7	8	26*	8	8	2	14	23*
CCCCNc1ccc2c3c(cccc13)C(=O)N(CCCC)C2=O	-28	67*	/	-143	63*	50*	49	11*	77*	79*
COc1ccc(CNC(=O)C2CCCN(S(=O)(=O)c3ccc(F)cc3)C2)cc1 (stereo not drawn)	5	2	/	0	6	/	/	/	/	/
COc1ccc(/C=C/c2cc(C(=O)O)c3ccccc3n2)cc1	-14	24*	/	-1	48*	0	1	14*	14	13*
CCN1CCN(CC(=O)N2N=C(c3cccs3)CC2c2ccc(OC)c(OC)c2)C(=O)C1=O (stereo not drawn)	3	-8	-14	4	-19	/	/	/	/	/
CCOC(=O)c1c(NC(C)=O)sc2c1CCC(C=O)=C2Sc1ccccc1	-6	22*	20	-30	35*	18	3	37*	67*	20*
Nc1cccc2c1C(=O)N(C(=O)c1cccc(S(=O)(=O)N3CCCC3)c1)C2=O	13	23*	19	-1	22*	13	16	-4	28*	35*
